Measurements from different studies.
Compare with care: the assays were run in different laboratories.

C=CC(=O)Nc1cc(Nc2nccc(Nc3cc(Cl)c(F)cc3C(C)(C)O)n2)c(OC)cc1N1CC[C@@H](N(C)C)C1
clearance (beagle dog, plasma; intravenous, 1 mg/kg): 30.9 mL/min/kg

CC[C@H](C)[C@@H]1NC(=O)[C@@](C)(NC(=O)[C@H](CCCNC(=N)N)NC(=O)[C@H](CC(C)C)NC(=O)[C@@H](NC(=O)[C@H](CCC(N)=O)NC(=O)[C@H](CC(C)C)NC(C)=O)[C@@H](C)O)CCCC=CCCC[C@@](C)(C(=O)N[C@@H](CC(C)C)C(=O)N[C@@H](Cc2ccc3ccccc3c2)C(N)=O)NC(=O)[C@H](CCCNC(=N)N)NC(=O)[C@H](CCC(N)=O)NC1=O
clearance (male BALB/c mouse, plasma; intravenous, 10 mg/kg): 0.713 mL/min/kg

COc1cc(OC)c2nccc(N3CCc4c(cc(Cn5ccnc5)cc4-c4cn(C)nc4C(F)(F)F)C3=O)c2c1
C0 (male CD-1 mouse, plasma; intravenous, 3 mg/kg): 1600 ng/mL

C[C@@H]1[C@H](O)[C@@H](C)/C=C/C=C/C=C/C=C/C=C/C=C/C=C/[C@H](O[C@@H]2O[C@H](C)[C@@H](O)[C@H](N)[C@@H]2O)C[C@@H]2O[C@](O)(C[C@@H](O)C[C@@H](O)[C@H](O)CC[C@@H](O)C[C@@H](O)CC(=O)O[C@H]1C)C[C@H](O)[C@H]2C(=O)O
haemolysis (haemolysis; rabbit; 64 µg/mL, 1 h): 100%

CC(C)(C)c1ccc(O)c(CN(Cc2cc(C(C)(C)C)ccc2O)C2CCC(NC(N)=O)CC2)c1 (centres unmarked)
clearance (male C57BL/6 mouse, plasma; intraperitoneal, 25 mg/kg, single dose): 26.7 mL/min/kg

Cc1nn2c(-c3c(C)nn(C)c3-c3ccc(C(F)(F)F)cc3)nc(CO)c2c(=O)[nH]1
clearance (male beagle dog, plasma; intravenous, 1 mg/kg): 1.3 mL/min/kg

CC(C)(Nc1nc(-c2ccccn2)nc2ccccc12)c1ccccn1
C0 (female BALB/c mouse, plasma; intravenous, 1 mg/kg): 1800 ng/mL

C=CC(=O)N1CC2CC(n3nc(-c4ccc(C(=O)Nc5ccccn5)cc4)c4c(N)ncnc43)CC2C1 (centres unmarked)
Tmax (male Wistar rat, plasma; oral, 30 mg/kg): 2 h

CC(C)Oc1c(NC(=O)c2ccc(NC(=O)[C@H](CC(N)=O)NC(=O)c3ccc(NC(=O)c4ccc(C#N)cc4)cc3)cc2)ccc(C(=O)Nc2ccc(C(=O)O)cc2)c1O
C0 (male CD-1 mouse, plasma; intravenous, 5 mg/kg, single dose): 2940 ng/mL

CCc1cc(C(=O)NC)c2nccc(N3CCc4c(cc(Cn5ccnc5)cc4-c4cn(C)nc4C(F)(F)F)C3=O)c2c1
C0 (male CD-1 mouse, plasma; intravenous, 3 mg/kg): 7560 ng/mL

COc1ccc2c(c1OCc1ccccc1)C[C@@H](C(=O)O)N(C(=O)C(c1ccccc1)c1ccccc1)C2
Cmax (male beagle dog, plasma; oral, 3 mg/kg): 2710 ng/mL

CCn1c(=O)c(-c2cc(NC(=O)Nc3ccccc3)c(F)cc2Br)cc2cnc(NC)cc21
Cmax (beagle dog, plasma; oral, 5 mg/kg, single dose): 544 ng/mL

COc1cc2c3c(n(CCCN4CCOCC4)c(=O)c2cc1OC)-c1cc2c(cc1C3=O)OCO2
Cmax (female beagle dog, plasma; intravenous, 100 mg/m², infusion): 547 ng/mL

COCc1nn(Cc2ccc(Cn3ccccc3=O)cc2)cc1C(=O)NCc1c(F)ccc(OC)c1F
Cmax (male beagle dog, plasma; oral, 1 mg/kg): 163 ng/mL

CCc1cc(OC)c2nccc(N3CCc4c(cc(Cn5ccnc5)cc4-c4cn(C)nc4C(F)(F)F)C3=O)c2c1
C0 (male CD-1 mouse, plasma; intravenous, 3 mg/kg): 4310 ng/mL

COc1ccc2nc(-c3ccccn3)c(N(C)c3ccc(F)cc3)n2c1
CL/F (male CD-1 mouse, plasma; oral, 50 mg/kg, fasted): 917 mL/min/kg

CC[C@@H]1CN(C(=O)NCC(F)(F)F)C[C@@H]1c1cnc2cnc3[nH]ccc3n12
CL/F (beagle dog, plasma; oral, 1 mg/kg, single dose): 29.3 mL/min/kg
